Active and inactive are the calls of the source. The calls are words filed in the database; no cut-off is given here.
Legend:
[1] = biological target: T1, Neuronal acetylcholine receptor; alpha4/beta2 (Homo sapiens) (UniProt P17787+P43681); assay: Antagonist activity at human alpha4beta2 nAChR expressed in Xenopus oocytes assessed as inhibition of acetylcholine-induced effect at 1 uM incubated for 8 secs followed by compound washout measured after 241 secs by two-electrode voltage clamp technique; format: cell-based
[2] = biological target: Neuronal acetylcholine receptor; alpha4/beta2 (Rattus norvegicus, UniProt P09483+P12390); assay: Displacement of [3H]epibatidine from Sprague-Dawley rat brain alpha4beta2 nAChR after 90 mins by liquid scintillation counting analysis
In short: (§1)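 Radioligand competition binding gave Ki values, reported as mean ± SEM from 2–10 independent experiments.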

[3] = biological target: Neuronal acetylcholine receptor subunit alpha-7 (Homo sapiens) (UniProt P36544); assay: Antagonist activity at human alpha7 nAChR expressed in Xenopus oocytes assessed as inhibition of acetylcholine-induced effect at 1 uM incubated for 12 secs followed by compound washout measured after 181 secs by two-electrode voltage clamp technique; format: cell-based
[4] = biological target: Neuronal acetylcholine receptor subunit alpha-7 (Rattus norvegicus, UniProt Q05941); assay: Displacement of [3H]methyllycaconitine from Sprague-Dawley rat brain alpha7 nAChR after 120 mins by liquid scintillation counting analysis; format: tissue-based; in short: as §1
[5] = biological target: Neuronal acetylcholine receptor subunit alpha-7 (Homo sapiens) (UniProt P36544); assay: Agonist activity at human alpha7 nAChR expressed in Xenopus oocytes at 10 uM incubated for 12 secs followed by compound washout measured after 181 secs by two-electrode voltage clamp technique; format: cell-based
[6] = biological target: T2, Neuronal acetylcholine receptor; alpha3/beta4 (Homo sapiens) (UniProt P30926+P32297); assay: Agonist activity at human alpha3beta4 nAChR expressed in Xenopus oocytes at 10 uM incubated for 8 secs followed by compound washout measured after 241 secs by two-electrode voltage clamp technique; format: cell-based
[7] = biological target: T3, Nicotinic acetylcholine receptor alpha1/beta1/epsilon/delta (Mus musculus) (UniProt P04756+P09690+P02716+P20782); assay: Antagonist activity at mouse muscle alpha1beta1epsilondelta nAChR expressed in Xenopus oocytes assessed as inhibition of acetylcholine-induced effect at 1 uM incubated for 8 secs followed by compound washout measured after 241 secs by two-electrode voltage clamp technique; format: cell-based
[8] = biological target: T3, Nicotinic acetylcholine receptor alpha1/beta1/epsilon/delta (Mus musculus); assay: Agonist activity at mouse muscle alpha1beta1epsilondelta nAChR expressed in Xenopus oocytes at 10 uM incubated for 8 secs followed by compound washout measured after 241 secs by two-electrode voltage clamp technique; format: cell-based
[9] = biological target: T2, Neuronal acetylcholine receptor; alpha3/beta4 (Homo sapiens); assay: Antagonist activity at human alpha3beta4 nAChR expressed in Xenopus oocytes at 1 uM incubated for 8 secs followed by compound washout measured after 241 secs by two-electrode voltage clamp technique; format: cell-based
[10] = biological target: T1, Neuronal acetylcholine receptor; alpha4/beta2 (Homo sapiens); assay: Partial agonist activity at human alpha4beta2 nAChR expressed in Xenopus oocytes at 10 uM incubated for 8 secs followed by compound washout measured after 241 secs by two-electrode voltage clamp technique; format: cell-based
[11] = biological target: T1, Neuronal acetylcholine receptor; alpha4/beta2 (Homo sapiens); assay: Partial agonist activity at human alpha4beta2 nAChR expressed in Xenopus oocytes at 1 uM incubated for 8 secs followed by compound washout measured after 241 secs by two-electrode voltage clamp technique; format: cell-based
[12] = biological target: T3, Nicotinic acetylcholine receptor alpha1/beta1/epsilon/delta (Mus musculus); assay: Agonist activity at mouse muscle alpha1beta1epsilondelta nAChR expressed in Xenopus oocytes at 1 uM incubated for 8 secs followed by compound washout measured after 241 secs by two-electrode voltage clamp technique; format: cell-based
[13] = biological target: T2, Neuronal acetylcholine receptor; alpha3/beta4 (Homo sapiens); assay: Agonist activity at human alpha3beta4 nAChR expressed in Xenopus oocytes at 1 uM incubated for 8 secs followed by compound washout measured after 241 secs by two-electrode voltage clamp technique; format: cell-based
[14] = biological target: Neuronal acetylcholine receptor subunit alpha-7 (Homo sapiens) (UniProt P36544); assay: Agonist activity at human alpha7 nAChR expressed in Xenopus oocytes at 1 uM incubated for 12 secs followed by compound washout measured after 181 secs by two-electrode voltage clamp technique; format: cell-based
[15] = Displacement of [3H]epibatidine from calf adrenal alpha3beta4 nAChR after 90 mins by liquid scintillation counting analysis; parameters: species or system Bos taurus
[16] = Displacement of [3H]epibatidine from Torpedo californica electroplax (alpha1)2beta1gammadelta nAChR after 90 mins by liquid scintillation counting analysis; parameters: species or system Tetronarce californica

Neuronal acetylcholine receptor; alpha4/beta2, sequence (P09483 whole entry): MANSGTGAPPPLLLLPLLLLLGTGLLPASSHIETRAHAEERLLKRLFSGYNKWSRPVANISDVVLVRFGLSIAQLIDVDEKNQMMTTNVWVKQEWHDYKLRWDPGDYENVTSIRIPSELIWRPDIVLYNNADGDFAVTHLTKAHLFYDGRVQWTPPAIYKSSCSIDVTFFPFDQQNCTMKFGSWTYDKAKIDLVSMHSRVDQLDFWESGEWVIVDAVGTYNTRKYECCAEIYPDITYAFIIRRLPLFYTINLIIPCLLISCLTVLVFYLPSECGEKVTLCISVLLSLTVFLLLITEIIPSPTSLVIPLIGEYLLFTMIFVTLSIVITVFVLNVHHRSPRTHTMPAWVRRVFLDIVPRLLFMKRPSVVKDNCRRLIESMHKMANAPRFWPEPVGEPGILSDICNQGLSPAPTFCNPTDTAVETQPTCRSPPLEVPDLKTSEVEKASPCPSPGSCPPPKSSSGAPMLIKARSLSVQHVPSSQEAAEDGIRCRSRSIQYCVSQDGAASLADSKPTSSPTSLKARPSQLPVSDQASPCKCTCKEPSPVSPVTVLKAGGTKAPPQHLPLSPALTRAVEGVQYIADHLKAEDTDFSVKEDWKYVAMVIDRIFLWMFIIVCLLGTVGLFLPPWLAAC
Neuronal acetylcholine receptor; alpha4/beta2, sequence (P12390 whole entry): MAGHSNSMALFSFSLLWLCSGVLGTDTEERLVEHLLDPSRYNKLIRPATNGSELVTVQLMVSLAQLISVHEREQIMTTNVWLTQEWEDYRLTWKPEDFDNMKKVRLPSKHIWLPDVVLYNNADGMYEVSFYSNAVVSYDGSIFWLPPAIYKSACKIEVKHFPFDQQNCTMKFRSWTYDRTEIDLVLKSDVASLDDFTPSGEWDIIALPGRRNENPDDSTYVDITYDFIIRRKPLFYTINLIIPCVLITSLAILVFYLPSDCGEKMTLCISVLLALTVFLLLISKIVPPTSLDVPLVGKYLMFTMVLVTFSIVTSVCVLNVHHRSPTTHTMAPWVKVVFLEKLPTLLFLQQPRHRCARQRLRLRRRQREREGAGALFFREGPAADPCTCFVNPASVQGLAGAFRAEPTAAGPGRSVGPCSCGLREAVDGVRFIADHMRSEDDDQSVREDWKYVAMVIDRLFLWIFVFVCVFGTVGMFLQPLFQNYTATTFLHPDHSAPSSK
Neuronal acetylcholine receptor subunit alpha-7, sequence (Q05941 whole entry): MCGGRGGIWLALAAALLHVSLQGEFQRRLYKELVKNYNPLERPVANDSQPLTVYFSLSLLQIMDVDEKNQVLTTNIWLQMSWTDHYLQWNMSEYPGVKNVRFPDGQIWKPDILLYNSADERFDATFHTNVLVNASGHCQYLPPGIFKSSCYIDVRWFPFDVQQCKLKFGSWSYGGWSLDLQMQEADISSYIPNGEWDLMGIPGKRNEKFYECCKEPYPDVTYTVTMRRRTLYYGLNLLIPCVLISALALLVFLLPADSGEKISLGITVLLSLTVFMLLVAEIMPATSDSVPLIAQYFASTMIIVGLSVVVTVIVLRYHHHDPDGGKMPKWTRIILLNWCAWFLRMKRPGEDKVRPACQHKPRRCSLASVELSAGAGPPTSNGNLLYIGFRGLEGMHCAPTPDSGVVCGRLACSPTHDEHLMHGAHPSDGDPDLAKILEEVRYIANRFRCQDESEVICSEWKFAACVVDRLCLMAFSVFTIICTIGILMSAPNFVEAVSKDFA
Neuronal acetylcholine receptor subunit alpha-7 (Homo sapiens), sequence (P36544 whole entry): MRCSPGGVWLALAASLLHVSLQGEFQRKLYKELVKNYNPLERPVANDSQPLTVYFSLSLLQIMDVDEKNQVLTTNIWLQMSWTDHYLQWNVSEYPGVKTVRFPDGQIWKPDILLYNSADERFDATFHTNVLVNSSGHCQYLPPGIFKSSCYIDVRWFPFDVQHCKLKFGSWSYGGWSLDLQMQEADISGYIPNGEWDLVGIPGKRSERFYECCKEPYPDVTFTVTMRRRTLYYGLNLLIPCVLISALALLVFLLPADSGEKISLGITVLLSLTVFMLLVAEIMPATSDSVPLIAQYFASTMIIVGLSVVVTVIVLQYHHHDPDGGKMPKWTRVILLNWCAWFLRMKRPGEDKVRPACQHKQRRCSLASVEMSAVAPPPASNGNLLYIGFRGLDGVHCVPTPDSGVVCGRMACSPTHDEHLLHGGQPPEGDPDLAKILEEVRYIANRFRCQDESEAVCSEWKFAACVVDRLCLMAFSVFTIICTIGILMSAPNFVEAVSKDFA

| antagonist activity (active/inactive) [1] | Ki [2] [nM] | inhibition [3] | Ki [4] [nM] | Activity [5] | Activity [6] | inhibition [7] | Activity [8] | Activity [9] | Activity [10] | Ki [15] [nM] | Ki [16] [nM] | SMILES | Activity [11] | Activity [12] | Activity [13] | Activity [14] |
| --- | --- | --- | --- | --- | --- | --- | --- | --- | --- | --- | --- | --- | --- | --- | --- | --- |
| Active | 1.2 | inactive | > 10000 | Active | Active | inactive | inactive | – | – | – | – | O=C([C@@H]1C[C@H]1c1ccccc1)N1C[C@@H]2CNC[C@@H](C2)C1 | – | – | – | – |
| Active | 22.9 | inactive | > 5000 | – | inactive | inactive | inactive | inactive | Active | > 5000 | > 5000 | CS(=O)(=O)c1ccc(CC(=O)N2C[C@@H]3CNC[C@@H](C3)C2)cc1 | Active | inactive | inactive | inactive |
| Active | 5.6 | inactive | > 1000 | – | inactive | inactive | inactive | inactive | Active | > 1000 | > 5000 | O=C(c1ccc(-n2ccnc2)cc1)N1C[C@@H]2CNC[C@@H](C2)C1 | Active | inactive | inactive | inactive |
| Active | 0.991 | inactive | > 1000 | – | inactive | inactive | inactive | inactive | Active | > 1000 | > 5000 | COc1ccc(C#CC(=O)N2C[C@@H]3CNC[C@@H](C3)C2)cc1Cl | – | – | – | – |

| SMILES | antagonist activity (active/inactive) [1] | Ki [2] [nM] | inhibition [3] | Ki [4] [nM] | Activity [5] | Activity [6] | inhibition [7] | Activity [8] | Activity [9] | Activity [10] | Ki [15] [nM] | Ki [16] [nM] | Activity [11] | Activity [12] | Activity [13] | Activity [14] |
| --- | --- | --- | --- | --- | --- | --- | --- | --- | --- | --- | --- | --- | --- | --- | --- | --- |
| O=C(c1ccc(-c2cccnc2)cc1)N1C[C@@H]2CNC[C@@H](C2)C1 | Active | 25 | inactive | > 1000 | – | inactive | inactive | inactive | inactive | Active | > 1000 | > 5000 | Active | inactive | inactive | inactive |
| O=C(c1ccc(-c2ccncc2)cc1)N1C[C@@H]2CNC[C@@H](C2)C1 | Active | 7.1 | inactive | > 1000 | – | inactive | inactive | inactive | inactive | Active | > 1000 | > 5000 | Active | inactive | inactive | inactive |

From ChEMBL document CHEMBL3091445, “The 3,7-diazabicyclo[3.3.1]nonane scaffold for subtype selective nicotinic acetylcholine receptor ligands. Part 2: carboxamide derivatives with different spacer motifs” (Bioorg Med Chem, 2013)
